Source: paper PMC7114882 (ACS Omega, 2020)

Columns and labels:
Type in all cases: cell-based
Jurkat cells [1] = experiment: MTT assay of Jurkat cells with 4 in the presence of inhibitors; details: 4 (25 μM), 1 h; BAPTA/AM 20 μM
Outline: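 Jurkat cells (1.0 × 10^5 cells/mL) in 10% FBS RPMI 1640 were preincubated with inhibitor for 30 min at 37 °C under 5% CO2, then given test compound (25 μM) for 1 h. After a further 4 h at 37 °C, 0.5% MTT in PBS was added. Formazan was dissolved overnight in 10% SDS/0.01 N HCl and absorbance read at 570 nm.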

[2] = test system: mitochondrial membrane potential (ΔΨm) of Jurkat cells; experiment: Measurement of mitochondrial membrane potential; details: 4 25 μM; CCCP 40 μM; DilC1(5) 500 nM
Outline: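 Jurkat cells (2.0 × 10^5) in 10% FBS RPMI 1640 were preincubated with or without CCCP (40 μM) for 30 min at 37 °C under 5% CO2, then exposed to test compound (25 μM) for 1 h. ΔΨm was probed with DilC1(5) (500 nM). Confocal imaging recorded bright field, DilC1(5) emission and compound emission.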

[3] = test system: Jurkat cells (T-lymphocyte leukemia); experiment: MTT assay of Jurkat cells
Outline: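 Jurkat cells (2.0 × 10^5 cells/mL) were exposed to test compound ([…]) in 10% FBS/RPMI 1640 for 24 h at 37 °C under 5% CO2. After adding 0.5% MTT in PBS and incubating 4 h at 37 °C, formazan was dissolved overnight in 10% SDS/0.01 N HCl. Absorbance was read at 570 nm.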

Jurkat cells [4] = experiment: Methylene blue staining and TEM of Jurkat cells; details: 4 25 μM 1 h; celastrol 1 μM 24 h
Outline: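 Jurkat cells (3.0 × 10^6) received test compound (25 μM, 1 h, 37 °C) or celastrol (1 μM, 24 h). Cells were pelleted, washed in ice-cold PBS/0.1% NaN3/0.5% FBS and prefixed in 2.5% glutaraldehyde (4 °C, 40 min). Postfixing used 1% OsO4 (4 °C, 30 min), then agarose embedding and ethanol dehydration. Cells were resin-embedded (60 °C, 3 days) and cut into 150 nm sections for methylene blue light microscopy and TEM.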

[5] = test system: intracellular Ca^2+ in Jurkat cells; experiment: Flow cytometry analysis of Jurkat cells stained with Rhod-2 or Rhod-4; details: celastrol, Figure S7

In the case of `CC(=O)OCOC(=O)CN(CC(=O)OCOC(C)=O)c1ccccc1OCCOc1ccccc1N(CC(=O)OCOC(C)=O)CC(=O)OCOC(C)=O` [BAPTA/AM, tetrakis(acetoxymethyl)-1,2-bis(2-aminophenoxy)ethane-N,N,N′,N′-tetraacetate], the “Inhibition of cell death induced by 4 (MTT, microscopy)” value (“Inhibition of cell death induced” below) (Jurkat cells [1]) is reported as “negligibly inhibits”.

In the case of `N#CC(C#N)=NNc1cccc(Cl)c1` [CCCP, Carbonyl cyanide 3-chlorophenylhydrazone], the “Mitochondrial membrane potential (ΔΨm), emission of DilC1(5)” value [2] is reported as “decrease in ΔΨm was also observed”.

For `O=C(Nc1ccc2[nH]nc(-c3ccncc3)c2c1)[C@@H]1CCN(CC(=O)N2CCN(c3ccc(-c4ncccn4)cc3)CC2)C1` [SCH772984], the “Inhibition of cell death induced” value (Jurkat cells [1]) was “negligible inhibition”.

For `Oc1c2ccccc2c2c3c(cccc13)N=N2` [SP600125], the “Inhibition of cell death induced” value (Jurkat cells [1]) was “negligible inhibition”.

With `CN1CCN(CCCN2c3ccccc3Sc3ccc(C(F)(F)F)cc32)CC1` [TFP, trifluoperazine] the EC50 ([3]; Homo sapiens, Jurkat, read-out: EC50, cell death of Jurkat cells) was about 50 µM and the “Cooperative effects with 4 on cell death of Jurkat cells” value ([3]; TFP with 4 (25 μM), data not shown) was “negligible”.

For `N#CC(=C(/N)Sc1ccccc1N)/C(C#N)=C(/N)Sc1ccccc1N` [U0126], the “Inhibition of cell death induced” value (Jurkat cells [1]) was “negligible inhibition”.

`CC1=C(O)C(=O)C=C2C1=CC=C1[C@@]2(C)CC[C@@]2(C)[C@@H]3C[C@](C)(C(=O)O)CC[C@]3(C)CC[C@]12C` [celastrol] was tested, and the “Cytoplasmic vacuolization, TEM” value (Jurkat cells [4]) was “vacuolization”, the “Cytoplasmic vacuolization, methylene blue staining” value (Jurkat cells [4]) was “same intracellular morphological changes” and the “Change in mitochondrial Ca2+ concentration (Rhod-2)” value [5] was “small change”.
